# Most compounds without a hit are left out; they make up all but 1.2% or so of the library.
# CTSL1 counter – cathepsin L1 inhibition, PFM18AAP counter-screen; inhibition, % at 5.96 µM; AID 1906; 300,000 tested, 0.49% active; recombinant F. hepatica cathepsin L1, Z-Leu-Arg-MCA fluorescence;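 active = inhibition above the mean of all tested compounds plus 3 SD, set per screening campaign, cut at about 17% in these data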
# NPR2 activator – GC-B (human) receptor activation; P20594; HEK293-GC-B cells, CNP EC30, cGMP TR-FRET; 0% at EC30 CNP, 100% saturating CNP; activation, % at 10 µM; 370,000 tested, 0.11% active; AID 1920062;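 active = activation at 10 µM reaching about 35% in either raw or pattern-adjusted values, limit read from the data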
# GC-A act – GC-A (human) enzyme activation; activation, % at 10 µM; 370,000 tested, 0.14% active; HEK293 GC-A cells, cGMP TR-FRET, EC30 ANP; 0% at EC30 ANP, 100% saturating ANP; P16066; AID 1671463; in the data active = activation above about 40%
# ASAP1 inh – ASAP1 ArfGAP inhibition; Q9ULH1; ASAP1-stimulated ARF1 GTP hydrolysis, GDP FP detection; inhibition, % at 16.5 µM; 360,000 tested, 0.19% active; AID 624377; in the data active = inhibition above about 25%
# Target sequence (Q9ULH1 325-724 limits assumed): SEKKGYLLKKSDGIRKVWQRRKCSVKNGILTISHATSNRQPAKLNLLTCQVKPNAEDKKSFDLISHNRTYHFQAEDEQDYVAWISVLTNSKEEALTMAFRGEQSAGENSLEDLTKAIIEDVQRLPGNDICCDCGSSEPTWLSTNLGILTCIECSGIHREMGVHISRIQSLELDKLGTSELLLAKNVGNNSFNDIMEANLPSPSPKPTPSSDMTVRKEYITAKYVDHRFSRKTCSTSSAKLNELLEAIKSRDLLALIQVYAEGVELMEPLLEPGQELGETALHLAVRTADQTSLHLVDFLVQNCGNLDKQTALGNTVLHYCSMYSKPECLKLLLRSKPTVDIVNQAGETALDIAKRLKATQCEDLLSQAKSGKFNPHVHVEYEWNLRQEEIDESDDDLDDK
# HCV core dimer – blocks dimerization of HCV core protein | TR-FRET GST/Flag-core106 dimerization, 1536-well | inhibition, % at 5 µM | 300,000 tested, 0.33% active;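 active = inhibition above the mean of all tested compounds plus 3 SD, set per screening campaign, cut at about 45% in these data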
#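 System: GST-tagged and Flag-tagged HCV core protein residues 1-106 / Input: core106 proteins, GST 13.5 nM and Flag 17 nM / Buffer or medium: KF-containing HEPES buffer, pH 7.45, DTT, CHAPS, BSA / Probe or stimulus: Eu-anti-GST and XL665-anti-Flag labelled anti-tag antibodies / Schedule: 4 h, 22.5 °C incubation / Technique: TR-FRET 671 and 617 nm emission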
# ARFGAP1 inh – inhibits rat ARF GTPase activating protein 1. Q62848. inhibition, % at 16.5 µM. AID 651572. Arfgap1-stimulated ARF1 GTP hydrolysis, GDP FP detection. 360,000 tested, 0.26% active;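 active = inhibition above a per-plate limit, mean inhibition of low control wells plus 3 SD, cut at about 25% in these data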
# Target sequence (Q62848 1-136 limits assumed): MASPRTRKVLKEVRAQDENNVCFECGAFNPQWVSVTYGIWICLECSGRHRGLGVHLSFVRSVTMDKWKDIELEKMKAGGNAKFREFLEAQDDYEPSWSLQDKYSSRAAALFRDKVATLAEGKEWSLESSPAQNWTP
#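 System: truncated rat Arfgap1 GAP domain / Benchmarks: high control wells lacking Arfgap1, low control full reaction with DMSO / Times: compound-enzyme preincubation 20 min, reaction 120 min, detection 60 min, 25 °C / Repeats: one replicate per compound / Also added: human ARF1(Δ1-17)-GTP substrate / Measured by: Tracer-displacement fluorescence polarization with EDTA stop, 620/688 nm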
# Numbers stand for hits; n = inactive; x = no result shown.
SMILES,CTSL1 counter,NPR2 activator,GC-A act,ASAP1 inh,HCV core dimer,ARFGAP1 inh
CCOC(=O)CSc1nc2c(sc3ccc([N+](=O)[O-])cc32)c(=O)n1Cc1ccco1,n,50,48,n,n,n
Cc1ccccc1C(=O)N(C)Cc1ccccc1,16.8,n,n,n,n,n
CCC(=O)Nc1cccc(-c2cn3ccccc3n2)c1,n,n,n,n,n,n
COc1ccc(-n2c(-c3ccc(Cl)cc3Cl)n[nH]c2=S)c(OC)c1,x,n,n,n,x,n
O=C(/C=C/c1ccc(O)cc1)c1ccccc1,n,n,n,n,n,n
CC1(C)CC(=O)C2=C(C1)c1c(ccc3ccccc13)NC2c1ccc(Br)o1 (stereo not given),57,n,n,n,n,n
COc1ccc(/C=C(\C#N)C(=O)Nc2cccc3ncccc23)cc1OC,n,n,n,n,n,n
CC1=Nc2ccccc2/C1=C\c1nc(-c2ccccc2)oc1O,17,n,n,n,n,n
Cc1sc2nc(CSCC(=O)Nc3ccc(N4CCOCC4)cc3)[nH]c(=O)c2c1C,n,n,n,n,n,n
Cc1ccc(C)c(N2CCN(S(=O)(=O)c3ccc4[nH]c(=O)ccc4c3)CC2)c1,n,n,n,n,46,n
CCc1cccc2c1NC(=O)[C@]21[C@@H]2C(=O)N(Cc3ccccc3)C(=O)[C@@H]2[C@@H]2CCCN21,n,n,n,n,55,n
c1ccc(-n2ncc3c2ncn2nc(-c4ccco4)nc32)cc1,n,n,n,n,51.8,n
Cc1cc(C)c2c(c1)C1C=CCC1C(c1ccc(S(=O)(=O)N3CCOCC3)cc1)N2 (stereo not given),n,n,n,n,63,n
O=c1nc(/C=C/c2cccn2-c2ccc([N+](=O)[O-])cc2)cc(C(F)(F)F)[nH]1,n,n,n,n,61,n
CCNC(=O)C(=O)c1c(-c2ccccc2)[nH]c2ccccc12,n,n,n,n,n,n
Cc1cc(NC(=O)CSc2nnc(C3CC3)n2N)no1,n,n,n,n,n,n
O=C1CC(CC(=O)N/N=C/c2ccccc2[N+](=O)[O-])=NN1,18,n,n,n,n,n
O=C(Cn1ncc2c1-c1ccccc1OC2)N(Cc1ccco1)C1CCCCC1,62,n,n,n,n,n
CC(=O)Nc1cccc(C(=O)Oc2cccc(C)c2)c1O,n,n,n,n,n,n
CCC1(CC)NC(=O)N(CC(=O)Nc2sc3c(c2C(N)=O)CCC3)C1=O,n,n,n,n,82.6,n
Cc1ccc(-c2nnc3sc(C4COc5ccccc5O4)nn23)cc1 (stereo not given),n,n,n,n,n,n
Cn1c(=NC(=O)CCS(=O)(=O)c2ccccc2)sc2cc(F)ccc21,n,n,62,n,n,n
Cc1cc(C)c2nc(-c3ccccn3)cc(C(=O)NCc3ccco3)c2c1,n,n,n,n,69,n
Cc1c(C)c(C)c(S(=O)(=O)N2CCSCC2)c(C)c1C,n,n,n,n,n,n
Cc1ccc(/C=N/n2c(-c3cccc(Cl)c3)n[nH]c2=S)o1,n,n,n,n,n,n
SMILES,CTSL1 counter,NPR2 activator,GC-A act,ASAP1 inh,HCV core dimer,ARFGAP1 inh
Cc1cc(N=Nc2ccc(C)c(N=Nc3cc(C)c(N)cc3N)c2)c(N)cc1N,n,n,n,n,n,25.3
O=C(NCCO)/C(=C\c1cccs1)NC(=O)c1cccs1,18,n,n,n,n,n
O=C(CSc1ccccc1)Nc1nc2ccccc2[nH]1,n,n,n,n,n,n
CSc1ccccc1C(=O)N(C)Cc1ccccc1,n,n,n,n,n,n
O=C1C(=Cc2cccn2-c2ccc(O)cc2)C(=O)c2ccccc21,n,n,n,n,61,n
O=C(/C=C/c1ccc(O)cc1)c1ccc(NC2=C(N3CCCCC3)C(=O)c3ccccc3C2=O)cc1,33,n,n,n,n,n
O=C(N/N=C/c1cccs1)c1cncc(Br)c1,n,n,n,n,n,n
O=C1C(C2=C(O)c3ccccc3C2=O)=Nc2ccccc21,n,n,n,39,n,n
O=C(NCSc1ccnc(SCNC(=O)c2ccccc2)n1)c1ccccc1,19,n,n,n,n,n
CC(=O)Nc1ccc(NC(=S)NC(=O)/C=C/c2ccc(Cl)cc2)cc1,n,n,n,n,n,n
Cc1nc(Br)c(Br)n1Cc1ccccc1,x,n,n,n,x,n
Cc1nn(-c2ccccc2)c(C)c1C(=O)OC/C(O)=C(\C#N)c1nc2ccccc2[nH]1,n,n,n,n,67,n
O=C(O)C/C=C(\NC(=O)OCc1ccccc1)C(=O)OCc1ccccc1,n,n,n,n,n,n
COCCn1c(=NC(=O)CCS(=O)(=O)c2ccccc2)sc2cc(C(=O)OC)ccc21,n,n,61,n,n,n
CCOc1ccc(NS(=O)(=O)c2ccc(-c3ccc(=O)[nH]n3)o2)cc1,n,n,n,n,n,n
O=C(Nc1ccc2ccccc2c1)OC1CCS(=O)(=O)C1 (stereo not given),x,n,n,n,x,n
CC(C)CNc1nnnc2c1sc1nc(N3CCOCC3)c3c(c12)CCCC3,n,52,51,n,n,n
CN1c2ccsc2C(=O)/C(=C\Nc2cccc(C(F)(F)F)c2)S1(=O)=O,n,n,n,n,n,n
COc1cc2sc3cc(NCC[C@@H]4CCCN4C)ccc3c(=O)c2cc1OC,x,n,n,n,x,27
O=C(NCCCn1ccnc1)c1ccco1,n,n,n,n,n,n
Cc1nc2ccc(S(=O)(=O)Nc3cccc(-c4nc5cccnc5s4)c3)cc2s1,n,n,n,n,n,n
O=c1nc(/C=C/c2cc([N+](=O)[O-])ccc2Cl)cc(C(F)(F)F)[nH]1,n,n,n,n,n,n
COc1ccc(S(=O)(=O)N2CCCCCC2)cc1NC(C)C(=O)Nc1ccc(NC(C)=O)cc1 (stereo not given),x,n,n,n,x,n
CCCCCOCC1CC(C/C(C)=N/NC(N)=S)C(=O)O1 (stereo not given),18,n,n,n,n,n
O=[N+]([O-])c1cc(/C=N/NC(=S)Nc2ccccc2Cl)ccc1Cl,n,n,58,n,n,n
CCN(CC(=O)NCc1ccc(F)cc1)C(=O)/C=C/c1ccc(S(=O)(=O)N(CC)CC)cc1,n,n,n,n,n,n
O=C(CCl)NCc1cc(-c2ccc(Cl)cc2)no1,34.6,n,n,n,n,n
Cc1ccc(C(=O)N2CCCCC2)cc1S(=O)(=O)N1CCCC1,n,n,n,n,n,n
Cc1cc(/C=C2\SC(=Nc3ccccc3)NC2=O)c(C)n1-c1ccc(S(N)(=O)=O)cc1,n,n,n,n,63,n
Cc1ccc(-c2nc(Nc3ccc(O)cc3)c3ccccc3n2)cc1,n,n,n,n,n,n

# Source: PubChem BioAssay
